Results as given in ChEMBL document CHEMBL4270636, “5'-Chloro-2,2'-dihydroxychalcone and related flavanoids as treatments for prostate cancer” (Eur J Med Chem, 2018).
Each block holds one molecule with its values, some of them ahead of it. Active and inactive are the calls of the source. No cut-off for these calls is given here.

Assays:
LNCaP [1] = experiment: Antiproliferative activity against human LNCAP cells assessed as reduction in cell growth treated every 2 days for 4 days by hemocytometry; type: functional, cell-based
PC-3 [2] = experiment: Antiproliferative activity against human PC3 cells assessed as reduction in cell growth treated every 2 days for 4 days by hemocytometry; type: functional, cell-based
Androgen receptor = molecular target: T1, Androgen receptor (Homo sapiens, UniProt P10275); experiment: Antagonist activity at AR in human LNCAP cells assessed as reduction in DHT-induced transcriptional activation after 24 hrs by luciferase reporter gene assay; type: cell-based
T1 sequence (P10275 whole entry): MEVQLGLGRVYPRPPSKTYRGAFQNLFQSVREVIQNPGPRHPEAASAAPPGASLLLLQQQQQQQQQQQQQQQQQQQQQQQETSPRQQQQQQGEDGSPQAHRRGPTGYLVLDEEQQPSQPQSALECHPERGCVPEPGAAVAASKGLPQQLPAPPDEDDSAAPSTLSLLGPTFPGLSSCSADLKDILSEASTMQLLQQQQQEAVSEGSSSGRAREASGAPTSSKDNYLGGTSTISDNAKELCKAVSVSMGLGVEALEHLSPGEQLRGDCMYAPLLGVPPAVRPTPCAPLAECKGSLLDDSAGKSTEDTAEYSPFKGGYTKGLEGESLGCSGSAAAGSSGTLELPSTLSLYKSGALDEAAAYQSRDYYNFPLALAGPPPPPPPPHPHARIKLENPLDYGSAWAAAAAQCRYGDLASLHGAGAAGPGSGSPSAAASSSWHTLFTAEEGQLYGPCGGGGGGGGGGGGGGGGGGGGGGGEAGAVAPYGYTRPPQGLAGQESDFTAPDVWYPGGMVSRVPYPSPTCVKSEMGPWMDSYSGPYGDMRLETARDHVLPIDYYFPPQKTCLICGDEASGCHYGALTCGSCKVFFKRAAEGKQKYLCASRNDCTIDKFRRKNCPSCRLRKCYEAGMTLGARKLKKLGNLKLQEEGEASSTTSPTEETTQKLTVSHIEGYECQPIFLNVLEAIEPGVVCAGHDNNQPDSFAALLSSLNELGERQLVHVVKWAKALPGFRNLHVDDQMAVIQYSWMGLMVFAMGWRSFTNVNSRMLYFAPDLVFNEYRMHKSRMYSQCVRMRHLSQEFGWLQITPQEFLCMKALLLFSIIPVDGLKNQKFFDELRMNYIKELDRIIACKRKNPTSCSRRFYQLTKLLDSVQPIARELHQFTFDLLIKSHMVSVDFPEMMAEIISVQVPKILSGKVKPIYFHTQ

DU-145 = experiment: Antiproliferative activity against human DU145 cells assessed as reduction in cell growth treated every 2 days for 4 days by hemocytometry; type: functional, cell-based
[3] = tested on: Androgen receptor (Homo sapiens), P10275 [UNDEFINED MUTATION]; settings: at 3 to 10 µM
LNCaP [4] = experiment: Antiproliferative activity against human LNCAP cells assessed as reduction in cell growth at 10 uM treated every 2 days for 4 days by hemocytometry; type: functional, cell-based
[5] = molecular target: T2, Androgen receptor (Homo sapiens) (UniProt P10275); experiment: Antagonist activity at AR in human LNCAP cells assessed as reduction in DHT-induced cell growth at 1 to 3 uM treated for every 2 days for 4 days by hemocytometry; type: cell-based
T2 sequence (whole entry): T1 sequence (P10275 whole entry)

Homo sapiens [6] = species: Homo sapiens; experiment: Antiproliferative activity against human LNCaP-SF cells assessed as reduction in cell growth at 10 uM treated every 2 days for 4 days by hemocytometry; type: functional, cell-based
Outline: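 LNCaP-SF castration-resistant subline cultured 4 days with compound at stated concentrations, with or without 0.1 nM DHT; growth assessed by cell counting.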

[7] = molecular target: T2, Androgen receptor (Homo sapiens); experiment: Antagonist activity at AR (unknown origin) expressed in human PC3 cells assessed as reduction in DHT-induced transcriptional activation at 3 to 10 uM after 24 hrs by luciferase reporter gene assay; type: cell-based
Outline: (§1)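 PC-3 cells (AR-negative) co-transfected with wild-type or AR-V7 expression vector plus PSA promoter-luciferase reporter (pGL3PSAp-5.8, 0.5 ug/well); seeded 50,000/well, transfected after 24 h, treated with compounds ± 1 nM DHT for 24 h from 24 h post-transfection; lysed cells read for luciferase activity by luminometer.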

[8] = Antiproliferative activity against human PC3-TxR cells assessed as reduction in cell growth treated every 2 days for 4 days by hemocytometry; type: functional, cell-based
[9] = tested on: Androgen receptor (Homo sapiens), P10275 [UNDEFINED MUTATION]; experiment: Antagonist activity at AR V7 mutant (unknown origin) expressed in human PC3 cells assessed as reduction in DHT-induced transcriptional activation after 24 hrs by luciferase reporter gene assay; type: cell-based; outline: as §1
PC-3 [10] = experiment: Cell cycle arrest in human PC3 cells assessed as accumulation at Sub-G1 phase at 2 times IC50 after 24 to 48 hrs by propidium iodide staining based flow cytometry; type: functional
A549 [11] = experiment: Cell cycle arrest in human A549 cells assessed as accumulation at Sub-G1 phase at 3 times IC50 after 24 to 48 hrs by propidium iodide staining based flow cytometry; type: functional
KB = experiment: Antiproliferative activity against human KB cells assessed as reduction in cell growth after 72 hrs by sulforhodamine B assay
PC-3 [12] = experiment: Antitumor activity against human PC3 cells xenografted in C.B-17 SCID mouse assessed as tumor growth inhibition at 30 mg/kg, ip administered every 4 days measured during compound dosing; type: functional, organism-based
Outline: (§2)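 Male C.B-17 scid mice (purchased at 7 weeks) given 2.0×10⁶ PC-3 cells in 50% matrigel subcutaneously on dorsal side at 8 weeks; at ~50 mm³ tumor, randomized into groups of 5, dosing from second day at 30 mg/kg i.p. every 4 days; tumor volume and body weight followed; mean ± SD.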

Mus musculus = experiment: Toxicity in C.B-17 SCID mouse xenografted with human PC3 cells assessed as body weight loss at 30 mg/kg, ip administered every 4 days; type: organism-based; settings: in vivo, 96 h; outline: as §2
MDA-MB-231 = experiment: Antiproliferative activity against human MDA-MB-231 cells assessed as reduction in cell growth after 72 hrs by sulforhodamine B assay; type: functional, cell-based; settings: MDA-MB-231, 72 h
MCF7 = experiment: Antiproliferative activity against human MCF7 cells assessed as reduction in cell growth after 72 hrs by sulforhodamine B assay; settings: MCF7, 72 h
[13] = Antiproliferative activity against human DU145/TxR/CxR cells assessed as reduction in cell growth treated every 2 days for 4 days by hemocytometry; type: functional, cell-based; settings: DU-145
A549 [14] = experiment: Antiproliferative activity against human A549 cells assessed as reduction in cell growth after 72 hrs by sulforhodamine B assay; settings: A549, 72 h
[15] = Antiproliferative activity against human PC3/TxR/CxR cells assessed as reduction in cell growth treated every 2 days for 4 days by hemocytometry; type: functional, cell-based
[16] = Antiproliferative activity against human DU145-TxR cells assessed as reduction in cell growth treated every 2 days for 4 days by hemocytometry; type: functional, cell-based
[17] = Antiproliferative activity against human KBVIN cells assessed as reduction in cell growth after 72 hrs by sulforhodamine B assay; type: functional, cell-based
Homo sapiens [18] = species: Homo sapiens; experiment: Induction of microtubule depolymerization in human PC3 cells at 2 times IC50 after 24 hrs by […] microscopic analysis; type: cell-based
A549 [19] = experiment: Cell cycle arrest in human A549 cells assessed as accumulation at G1 phase at 3 times IC50 after 24 to 48 hrs by propidium iodide staining based flow cytometry; type: functional

- IC50 (LNCaP [1]): 5.45 µM
- IC50 (PC-3 [2]): 2.56 µM
- IC50 (Androgen receptor): < 1 µM
- IC50 (DU-145): 4.11 µM
- inhibition [3]: inactive
- Activity [5]: Active
- inhibition [7]: Active
Compound: O=C1CC(c2ccccc2O)Oc2ccccc21 (centres undefined) [2'-HYDROXY-FLAVANONE]
- Activity (LNCaP [4]): Active
- Activity (Homo sapiens [6]): Active

- IC50 (Androgen receptor): 1.51 µM
Compound: O=C(/C=C/c1ccccc1)c1cc(Cl)ccc1O

- IC50 (Androgen receptor): 8.69 µM
Compound: O=C(/C=C/c1ccccc1O)c1cc(Br)ccc1O

- inhibition [9]: Dose-dependent effect
- IC50 (LNCaP [1]): 3.52 µM
- IC50 (PC-3 [2]): 1.52 µM
- IC50 (Androgen receptor): < 1 µM
- IC50 (DU-145): 4.5 µM
- Activity [5]: Active
- IC50 (KB): 5 µM
- inhibition [7]: Active
- IC50 (MDA-MB-231): 5.1 µM
- IC50 (MCF7): 4.9 µM
- IC50 (A549 [14]): 9.1 µM
Compound: O=C(/C=C/c1ccccc1O)c1cc(Cl)ccc1O
- IC50 [8]: < 3 µM
- Activity (PC-3 [10]): Active
- Activity (LNCaP [4]): Active
- Activity (A549 [11]): inactive
- Activity (Homo sapiens [6]): Active
- TGI (PC-3 [12]): Active
- Activity (Mus musculus): Non-Toxic
- IC50 [13]: 5.32 µM
- IC50 [15]: 4.07 µM
- IC50 [16]: 7.43 µM
- IC50 [17]: 4.9 µM
- Activity (Homo sapiens [18]): Active
- Activity (A549 [19]): Active

- IC50 (Androgen receptor): 6.19 µM
Compound: COc1ccc2oc(-c3ccccc3OC)cc(=O)c2c1

- IC50 (MDA-MB-231): 0.0096 µM
Compound: CC(=O)O[C@H]1C(=O)[C@@]2(C)[C@H]([C@H](OC(=O)c3ccccc3)[C@]3(O)C[C@H](OC(=O)[C@H](O)[C@@H](NC(=O)c4ccccc4)c4ccccc4)C(C)=C1C3(C)C)[C@]1(OC(C)=O)CO[C@@H]1C[C@@H]2O [PACLITAXEL]
- IC50 [17]: 1.73 µM

- IC50 (Androgen receptor): 3.57 µM
Compound: O=C1CC(c2ccccc2O)Oc2c(Br)cc(Br)cc21 (centres undefined)

- IC50 (Androgen receptor): 1.64 µM
Compound: O=C(/C=C/c1ccccc1O)c1cc(I)ccc1O

- IC50 (Androgen receptor): > 10 µM
Compound: O=C1CC(c2ccccc2O)Oc2cc(O)cc(O)c21 (centres undefined)

- IC50 (Androgen receptor): 5.01 µM
Compound: COc1ccccc1/C=C/C(=O)c1cc(F)ccc1O

- IC50 (Androgen receptor): > 10 µM
Compound: O=C1CC(c2ccccc2O)Oc2cc(O)ccc21 (centres undefined)

- IC50 (Androgen receptor): 1.42 µM
Compound: O=C(/C=C/c1ccccc1O)c1cc(F)ccc1O

- IC50 (LNCaP [1]): > 10 µM
- IC50 (Androgen receptor): < 1 µM
Compound: O=c1cc(-c2ccccc2O)oc2ccccc12

- IC50 (Androgen receptor): 1.77 µM
Compound: O=C1CC(c2ccccc2O)Oc2ccc(Br)cc21 (centres undefined)

- IC50 (Androgen receptor): 1.72 µM
Compound: COc1ccccc1/C=C/C(=O)c1cc(I)ccc1O

- IC50 (Androgen receptor): 5.92 µM
Compound: O=C(/C=C/c1ccc(O)cc1)c1cc(Cl)ccc1O

Compound: CNC(=O)c1ccc(N2C(=S)N(c3ccc(C#N)c(C(F)(F)F)c3)C(=O)C2(C)C)cc1F
- Activity (LNCaP [4]): inactive

- IC50 (LNCaP [1]): 4.2 µM
- IC50 (PC-3 [2]): 4.16 µM
- IC50 (Androgen receptor): < 1 µM
- IC50 (DU-145): 5.03 µM
Compound: CC(C)Oc1ccccc1/C=C/C(=O)c1cc(Br)ccc1O
